Reference: PMC6926016 (Proceedings of the National Academy of Sciences of the …, 2019)

Key:
Format in all cases: cell-based
Conditions in all cases: Ca2+ assay
human TRPA1 = human TRPA1 (Homo sapiens, UniProt O75762); assay: Calcium influx assay in HEK-293F cells transiently expressing human TRPA1
rat TRPA1 = rat TRPA1 (Rattus norvegicus, UniProt Q6RI86); assay: Calcium influx assay, rat TRPA1
How it was run: (§1)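 TRPA1 orthologue cDNAs in pcDNA3.1 Hygro, transiently transfected, each construct tested in at least 2 independent transfections. Fluorescence Ca2+ influx (RFU) read in Hanks balanced salt solution with 1.26 mM Ca2+ and 1.0 mM Mg2+.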

dog TRPA1 = dog TRPA1 (Canis lupus familiaris, UniProt A0A8I3Q1Q7); assay: Calcium influx assay, dog TRPA1
Sequence of dog TRPA1 (A0A8I3Q1Q7 1-1118): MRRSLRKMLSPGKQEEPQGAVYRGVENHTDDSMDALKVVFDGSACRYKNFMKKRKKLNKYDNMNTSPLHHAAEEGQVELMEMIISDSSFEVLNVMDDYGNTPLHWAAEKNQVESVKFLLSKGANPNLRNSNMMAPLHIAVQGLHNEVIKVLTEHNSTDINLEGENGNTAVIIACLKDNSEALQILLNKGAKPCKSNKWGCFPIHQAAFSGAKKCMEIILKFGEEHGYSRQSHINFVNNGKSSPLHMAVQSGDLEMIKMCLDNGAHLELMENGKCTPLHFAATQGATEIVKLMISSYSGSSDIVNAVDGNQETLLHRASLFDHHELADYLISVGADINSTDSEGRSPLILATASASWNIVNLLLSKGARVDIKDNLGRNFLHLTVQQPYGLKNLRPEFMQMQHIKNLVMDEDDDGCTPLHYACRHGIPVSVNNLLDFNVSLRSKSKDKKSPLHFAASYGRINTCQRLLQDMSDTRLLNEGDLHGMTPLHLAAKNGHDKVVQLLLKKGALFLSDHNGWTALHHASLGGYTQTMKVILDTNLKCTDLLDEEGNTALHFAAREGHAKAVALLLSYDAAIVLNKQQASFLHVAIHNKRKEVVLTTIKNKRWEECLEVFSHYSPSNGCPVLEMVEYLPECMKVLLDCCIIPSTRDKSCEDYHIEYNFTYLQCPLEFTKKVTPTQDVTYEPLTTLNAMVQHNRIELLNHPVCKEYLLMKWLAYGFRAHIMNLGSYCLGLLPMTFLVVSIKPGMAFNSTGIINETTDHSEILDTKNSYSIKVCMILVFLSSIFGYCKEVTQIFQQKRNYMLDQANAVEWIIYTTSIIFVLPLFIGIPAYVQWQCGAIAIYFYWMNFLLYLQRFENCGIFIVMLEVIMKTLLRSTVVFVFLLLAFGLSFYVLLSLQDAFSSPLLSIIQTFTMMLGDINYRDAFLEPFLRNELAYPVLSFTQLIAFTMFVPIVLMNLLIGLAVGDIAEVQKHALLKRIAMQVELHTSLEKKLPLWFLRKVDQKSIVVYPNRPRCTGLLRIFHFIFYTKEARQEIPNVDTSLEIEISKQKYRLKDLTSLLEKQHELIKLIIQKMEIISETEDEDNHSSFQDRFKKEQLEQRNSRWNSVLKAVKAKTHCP
How it was run: as §1

guinea pig TRPA1 = guinea pig TRPA1 (Cavia porcellus, UniProt H0VJD1); assay: Calcium influx assay, guinea pig TRPA1
Sequence of guinea pig TRPA1 (H0VJD1 1-991): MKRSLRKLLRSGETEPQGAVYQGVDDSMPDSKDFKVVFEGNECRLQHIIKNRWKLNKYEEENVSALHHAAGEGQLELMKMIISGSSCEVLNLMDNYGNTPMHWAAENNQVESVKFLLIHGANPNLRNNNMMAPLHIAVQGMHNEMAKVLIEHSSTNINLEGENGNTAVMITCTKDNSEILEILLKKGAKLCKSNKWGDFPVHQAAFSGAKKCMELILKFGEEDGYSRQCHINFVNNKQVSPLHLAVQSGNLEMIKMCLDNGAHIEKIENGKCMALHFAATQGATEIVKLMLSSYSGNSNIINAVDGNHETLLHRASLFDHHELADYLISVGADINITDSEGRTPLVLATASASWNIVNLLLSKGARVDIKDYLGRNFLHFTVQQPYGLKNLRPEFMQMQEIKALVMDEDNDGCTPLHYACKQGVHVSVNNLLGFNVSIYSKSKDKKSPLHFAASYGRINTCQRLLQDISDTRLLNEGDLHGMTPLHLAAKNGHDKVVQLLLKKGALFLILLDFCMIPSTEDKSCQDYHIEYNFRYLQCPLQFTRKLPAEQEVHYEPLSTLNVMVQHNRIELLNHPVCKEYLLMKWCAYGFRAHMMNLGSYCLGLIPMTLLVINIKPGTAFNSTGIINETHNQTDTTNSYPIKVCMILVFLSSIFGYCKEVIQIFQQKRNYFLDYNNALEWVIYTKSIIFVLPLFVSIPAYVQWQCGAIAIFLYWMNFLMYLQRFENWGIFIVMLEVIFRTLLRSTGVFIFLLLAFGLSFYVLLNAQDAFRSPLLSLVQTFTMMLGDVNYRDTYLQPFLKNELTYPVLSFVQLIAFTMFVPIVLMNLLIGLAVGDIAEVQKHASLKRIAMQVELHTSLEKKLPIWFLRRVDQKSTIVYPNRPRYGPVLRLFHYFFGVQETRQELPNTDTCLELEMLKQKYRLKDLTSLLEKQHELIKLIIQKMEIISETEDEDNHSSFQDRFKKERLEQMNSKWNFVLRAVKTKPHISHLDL
How it was run: as §1

chicken TRPA1 = assay: Calcium influx assay, chicken TRPA1
How it was run: as §1

Sequence of human TRPA1 (O75762 whole entry): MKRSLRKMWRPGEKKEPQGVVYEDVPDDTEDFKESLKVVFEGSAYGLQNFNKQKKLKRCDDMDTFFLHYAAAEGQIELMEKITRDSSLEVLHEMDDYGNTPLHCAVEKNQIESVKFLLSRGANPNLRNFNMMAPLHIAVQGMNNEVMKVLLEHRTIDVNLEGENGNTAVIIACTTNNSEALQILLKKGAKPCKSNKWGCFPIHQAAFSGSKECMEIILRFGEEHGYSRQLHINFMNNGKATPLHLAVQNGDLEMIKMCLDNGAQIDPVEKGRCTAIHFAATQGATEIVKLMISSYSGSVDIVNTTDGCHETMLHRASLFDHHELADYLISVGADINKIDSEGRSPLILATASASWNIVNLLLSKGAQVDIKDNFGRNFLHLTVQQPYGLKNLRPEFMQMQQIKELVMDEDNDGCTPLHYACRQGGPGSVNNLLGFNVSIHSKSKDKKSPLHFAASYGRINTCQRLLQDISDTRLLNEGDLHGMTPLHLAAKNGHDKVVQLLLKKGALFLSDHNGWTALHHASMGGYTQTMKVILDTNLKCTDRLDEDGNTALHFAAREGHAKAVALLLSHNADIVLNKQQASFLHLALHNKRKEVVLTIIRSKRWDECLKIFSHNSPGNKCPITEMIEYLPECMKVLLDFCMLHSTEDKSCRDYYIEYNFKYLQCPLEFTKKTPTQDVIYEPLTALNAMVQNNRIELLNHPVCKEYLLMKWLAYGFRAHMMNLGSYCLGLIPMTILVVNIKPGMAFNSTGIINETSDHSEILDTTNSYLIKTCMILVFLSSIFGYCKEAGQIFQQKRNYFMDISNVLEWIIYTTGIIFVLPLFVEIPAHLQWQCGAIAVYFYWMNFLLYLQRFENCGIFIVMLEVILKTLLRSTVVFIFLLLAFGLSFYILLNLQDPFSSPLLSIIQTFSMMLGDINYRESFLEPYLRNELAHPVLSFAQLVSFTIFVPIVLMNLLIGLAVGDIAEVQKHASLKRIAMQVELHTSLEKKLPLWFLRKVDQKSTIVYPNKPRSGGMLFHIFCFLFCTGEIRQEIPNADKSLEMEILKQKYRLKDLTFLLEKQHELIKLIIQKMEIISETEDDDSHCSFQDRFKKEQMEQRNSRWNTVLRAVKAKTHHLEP
Sequence of rat TRPA1 (Q6RI86 whole entry): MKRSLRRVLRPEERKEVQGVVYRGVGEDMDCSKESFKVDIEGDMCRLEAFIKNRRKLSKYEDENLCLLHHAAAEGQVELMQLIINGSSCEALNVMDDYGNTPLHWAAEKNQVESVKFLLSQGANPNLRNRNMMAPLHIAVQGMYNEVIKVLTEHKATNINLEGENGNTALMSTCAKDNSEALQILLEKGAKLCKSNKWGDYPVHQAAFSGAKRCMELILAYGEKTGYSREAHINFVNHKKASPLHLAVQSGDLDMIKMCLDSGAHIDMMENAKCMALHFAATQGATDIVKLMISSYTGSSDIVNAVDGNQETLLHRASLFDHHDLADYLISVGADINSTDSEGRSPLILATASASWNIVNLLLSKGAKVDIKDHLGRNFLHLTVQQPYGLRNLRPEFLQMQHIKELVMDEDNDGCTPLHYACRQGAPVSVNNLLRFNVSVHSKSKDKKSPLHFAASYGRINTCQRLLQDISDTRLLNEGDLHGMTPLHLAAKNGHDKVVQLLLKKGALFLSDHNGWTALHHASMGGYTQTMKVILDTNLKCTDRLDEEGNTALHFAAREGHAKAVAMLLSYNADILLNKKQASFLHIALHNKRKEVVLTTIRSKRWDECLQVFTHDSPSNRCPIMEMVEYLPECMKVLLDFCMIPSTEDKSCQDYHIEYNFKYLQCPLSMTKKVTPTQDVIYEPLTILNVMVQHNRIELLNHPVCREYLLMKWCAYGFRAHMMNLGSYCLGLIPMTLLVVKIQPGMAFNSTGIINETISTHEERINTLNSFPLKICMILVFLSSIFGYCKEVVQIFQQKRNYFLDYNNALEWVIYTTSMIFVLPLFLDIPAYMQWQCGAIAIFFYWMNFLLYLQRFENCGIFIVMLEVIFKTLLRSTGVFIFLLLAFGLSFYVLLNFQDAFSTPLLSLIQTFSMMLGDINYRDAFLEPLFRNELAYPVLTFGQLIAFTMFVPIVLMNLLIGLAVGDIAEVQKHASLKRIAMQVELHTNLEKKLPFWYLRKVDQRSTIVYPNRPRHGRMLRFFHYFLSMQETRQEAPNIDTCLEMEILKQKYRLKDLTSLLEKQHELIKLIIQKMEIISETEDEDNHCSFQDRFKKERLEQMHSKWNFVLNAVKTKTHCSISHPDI

C=CCN=C=S [AITC, allyl isothiocyanate]
Hill slope (human TRPA1; concentration-response, human TRPA1): 1.4 | activation of human TRPA1 (human TRPA1; species comparison): robust response | activation of rat TRPA1 (rat TRPA1): robust response | activation of dog TRPA1 (dog TRPA1): robust response | activation of guinea pig TRPA1 (guinea pig TRPA1): robust response | activation of chicken TRPA1 (chicken TRPA1): robust response
